Reference: publication PMC4968691 (Inorganic chemistry, 2012)

How the values were obtained:
[1] = ^177Lu/^64Cu human blood serum competition; type: in vitro ADME
Procedure, shortened: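 Test chelator was labelled with 177Lu or 64Cu in 10 mM NaOAc pH 5.0 for 10 min at ambient temperature. Thawed human serum (750 µL), 300 µL complex and 450 µL PBS were run in triplicate at 37 °C and 550 rpm. Sampling was at 1.5/24 h (177Lu) and 1/20 h (64Cu). Aliquots were PBS-diluted, counted and passed through PD-10 size exclusion, and the PBS eluate was counted as serum-bound. Result is % chelate-bound.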

[2] = ^64Cu biodistribution in healthy nude athymic mice; type: in vivo, mouse; settings: n = 4
Procedure, shortened: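 Healthy nude athymic mice received the HPLC-purified 64Cu complex by tail vein: ~30 µCi (~3 µg) in 200 µL of 2:1 saline:PBS, pH 7. Mice were killed by CO2 at 15 min, 1, 4 and 24 h (n = 4). Organs were rinsed, air-dried 5 min, weighed and gamma-counted. Counts were background- and decay-corrected, calibrated against 64Cu standards and expressed as %ID/g.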

[3] = ^67Ga/^111In mouse serum competition; type: in vitro ADME; settings: mouse blood serum
Procedure, shortened: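 Test chelator (0.3 mg/mL) was labelled with 67Ga (NaOAc 10 mM, pH 4) or 111In (pH 5) for 10 min at ambient temperature. Complex was added to thawed mouse serum plus PBS in triplicate and held at ambient temperature. Sampling was at 15 min, 1 h and 2 h (67Ga) and 1 and 24 h (111In). Aliquots were diluted to 2.5 mL PBS, counted and loaded on PD-10. The 3.5 mL PBS eluate, holding protein-bound activity, was counted against pre-load activity.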

[4] = 24 h, with both ^177Lu and ^111In; cited from earlier work

## O=C(O)CN1CCN(CC(=O)O)CCN(CC(=O)O)CCN(CC(=O)O)CC1 [DOTA, 1,4,7,10-tetraazacyclododecane-1,4,7,10-tetraacetic acid]
[1]; 20 h, 37 °C, 550 rpm, ^64Cu, n = 3
  long-term stability (% chelator-bound radiometal): 74%

## O=C(O)c1cccc(CN(CCN(Cc2cn(Cc3ccccc3)nn2)Cc2cccc(C(=O)O)n2)Cc2cn(Cc3ccccc3)nn2)n1 [H2azapa, N,N′-[1-Benzyl-1,2,3-triazole-4-yl]methyl-N,N′-[6-(carboxy)-pyridin-2-yl]-1,2-diaminoethane]
[2]; 4 h post i.v. injection
  organ uptake, heart: 3.8 % ID/g
[2]; 24 h post i.v. injection
  organ uptake, heart: 3.4 % ID/g
[1]; 20 h, 37 °C
  ^64Cu transchelated to serum proteins: 2%
[1]; 24 h, ^177Lu complex
  ^177Lu transchelated by serum proteins: 54%
[3]; 24 h, ^111In complex
  ^111In transchelated by serum proteins: 35%

## O=C(O)CN(CCN(CC(=O)O)Cc1cccc(C(=O)O)n1)Cc1cccc(C(=O)O)n1 [H4octapa]
[4]
  stable in serum: > 85%
  transchelated by serum proteins: < 15%

## O=C([O-])CN(CCN(CC(=O)[O-])CC(=O)[O-])CCN(CC(=O)[O-])CC(=O)[O-].[111In+3].[H+].[H+] [[^111In(DTPA)]^2−]
[3]; 1 h, 25 °C, n = 3
  medium-term stability (% chelator-bound radiometal): 87 (±2) %
[3]; 24 h, 25 °C, ^111In, n = 3
  long-term stability (% chelator-bound radiometal): 88 (±2) %

## O=C([O-])CN1CCN(CC(=O)[O-])CCN(CC(=O)[O-])CCN(CC(=O)[O-])CC1.[177Lu+3].[H+] [[^177Lu(DOTA)]^−]
[1]; 1.5 h, 37 °C, 550 rpm, ^177Lu, n = 3
  medium-term stability (% chelator-bound radiometal): 87.7 (±0.7) %
[1]; 24 h, 37 °C, 550 rpm, ^177Lu, n = 3
  long-term stability (% chelator-bound radiometal): 87 (±2) %
